From ChEMBL document CHEMBL1151733, “Pirinixic acid derivatives as novel dual inhibitors of microsomal prostaglandin E2 synthase-1 and 5-lipoxygenase” (J Med Chem, 2008)
Active and inactive are the calls of the source. The rule behind the calls is not given here.

Legend:
[1] = target: T1, Prostaglandin G/H synthase 2 (Homo sapiens, UniProt P35354); assay: Inhibition of human recombinant COX2
T1 sequence (P35354 whole entry): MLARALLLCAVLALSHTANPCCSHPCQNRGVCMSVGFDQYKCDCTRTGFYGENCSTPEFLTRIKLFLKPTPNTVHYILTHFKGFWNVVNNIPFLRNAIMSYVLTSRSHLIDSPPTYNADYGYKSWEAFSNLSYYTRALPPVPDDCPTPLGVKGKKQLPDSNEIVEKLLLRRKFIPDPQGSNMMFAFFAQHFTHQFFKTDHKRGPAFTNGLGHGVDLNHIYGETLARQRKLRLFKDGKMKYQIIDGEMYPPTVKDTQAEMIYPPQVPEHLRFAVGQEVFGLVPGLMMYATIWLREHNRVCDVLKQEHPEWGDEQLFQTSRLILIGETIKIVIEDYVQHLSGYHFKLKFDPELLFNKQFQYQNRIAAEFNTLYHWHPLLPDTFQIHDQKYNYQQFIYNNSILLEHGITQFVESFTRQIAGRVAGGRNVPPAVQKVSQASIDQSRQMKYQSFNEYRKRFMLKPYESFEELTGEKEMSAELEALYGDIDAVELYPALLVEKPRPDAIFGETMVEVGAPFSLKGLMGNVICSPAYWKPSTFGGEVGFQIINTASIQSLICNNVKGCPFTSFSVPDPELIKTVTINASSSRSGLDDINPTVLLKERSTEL
Outline: (§1)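 Ovine COX-1 (50 units) or human recombinant COX-2 (20 units) in 100 mM Tris pH 8 with 5 mM glutathione, 5 µM hemoglobin and 100 µM EDTA. Compound preincubation 5 min at 4 °C, then prewarming 60 s at 37 °C. AA added at 5 µM for COX-1 or 2 µM for COX-2, reacted 5 min at 37 °C. 12-HHT extracted and quantified by HPLC. Mean ± SE, n = 3.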

[2] = target: T2, Polyunsaturated fatty acid 5-lipoxygenase (Homo sapiens, UniProt P09917); assay: Inhibition of 5-LO in PMNL cells; format: cell-based
T2 sequence (P09917 whole entry): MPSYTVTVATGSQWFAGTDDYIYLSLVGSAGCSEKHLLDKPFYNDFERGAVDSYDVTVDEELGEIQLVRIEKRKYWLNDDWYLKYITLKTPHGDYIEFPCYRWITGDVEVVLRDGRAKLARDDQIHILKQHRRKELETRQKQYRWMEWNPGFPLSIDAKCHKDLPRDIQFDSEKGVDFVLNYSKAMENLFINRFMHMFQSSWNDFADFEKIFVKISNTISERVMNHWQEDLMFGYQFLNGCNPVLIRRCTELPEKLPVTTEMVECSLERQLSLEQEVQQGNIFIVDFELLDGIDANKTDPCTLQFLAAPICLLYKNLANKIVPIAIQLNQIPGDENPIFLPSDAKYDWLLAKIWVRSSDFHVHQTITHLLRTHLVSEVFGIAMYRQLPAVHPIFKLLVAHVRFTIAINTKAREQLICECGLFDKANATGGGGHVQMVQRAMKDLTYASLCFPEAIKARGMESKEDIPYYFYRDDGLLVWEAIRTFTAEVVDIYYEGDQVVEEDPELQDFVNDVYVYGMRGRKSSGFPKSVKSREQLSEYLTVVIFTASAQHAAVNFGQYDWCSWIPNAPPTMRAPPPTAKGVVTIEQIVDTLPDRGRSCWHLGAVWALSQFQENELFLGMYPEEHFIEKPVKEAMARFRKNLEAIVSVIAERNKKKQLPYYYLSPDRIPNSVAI
Outline: (§2)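 Freshly isolated human PMNL from leukocyte concentrates of healthy donors, 5 × 10⁶ cells/mL in PBS pH 7.4 with 1 mg/mL glucose and 1 mM CaCl₂. Preincubated with compound 15 min at RT, then stimulated with 2.5 µM A23187 plus 20 µM AA for 10 min at 37 °C. Stopped with methanol; LTB₄, its all-trans isomers and 5-H(P)ETE quantified by HPLC with PGB₁ internal standard.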

[3] = target: T3, Prostaglandin E synthase (Homo sapiens) (UniProt O14684); assay: Inhibition of PGES1 in human A549 cell microsome assessed as PGE2 formation at 10 uM by cell-free assay relative to control; design: scale not given: the % may be the effect or the level left
T3 sequence (whole entry): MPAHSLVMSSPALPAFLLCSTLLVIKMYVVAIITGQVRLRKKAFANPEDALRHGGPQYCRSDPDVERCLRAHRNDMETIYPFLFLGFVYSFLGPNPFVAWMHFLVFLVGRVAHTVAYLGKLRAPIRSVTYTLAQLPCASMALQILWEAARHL
Outline: (§3)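 Microsomes from A549 cells grown with IL-1β (1 ng/mL, 72 h), diluted in 0.1 M potassium phosphate pH 7.4 with 2.5 mM glutathione. Compound or DMSO added 15 min before PGH₂ (20 µM final). Reaction ran 1 min at 4 °C and was stopped with FeCl₂/citric acid. PGE₂ isolated by C18 SPE, then RP-HPLC with UV at 195 nm against 11β-PGE₂ internal standard.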

[4] = target: T4, Polyunsaturated fatty acid 5-lipoxygenase (Homo sapiens) (UniProt P09917); assay: Inhibition of 5-LO in human PMNL cells at 10 uM relative to control; format: cell-based; design: scale not given: the % may be the effect or the level left; outline: as §2
T4 sequence (whole entry): T2 sequence (P09917 whole entry)

Prostaglandin E synthase = target: T5, Prostaglandin E synthase (Homo sapiens, UniProt O14684); assay: Inhibition of PGES1 in human A549 cell microsome assessed as PGE2 formation by cell-free assay; outline: as §3
T5 sequence (O14684 whole entry): T3 sequence (whole entry)

[5] = target: T2, Polyunsaturated fatty acid 5-lipoxygenase; assay: Inhibition of human recombinant 5-LO expressed in Escherichia coli by cell-free assay
Outline: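 Human 5-LO expressed in E. coli MV1190 (pT3-5LO) at 27 °C, partially purified from the 100000g lysate supernatant. Held in PBS pH 7.4 with 1 mM EDTA and 1 mM ATP with compound for 10 min at 4 °C, warmed 30 s at 37 °C, then started with 2 mM CaCl₂ plus 20 µM AA. After 10 min at 37 °C, stopped with cold methanol; products measured by HPLC.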

[6] = target: T6, Prostaglandin G/H synthase 1 (Ovis aries) (UniProt P05979); assay: Inhibition of ovine COX1 assessed as remaining activity at 10 uM relative to control; outline: as §1
T6 sequence (whole entry): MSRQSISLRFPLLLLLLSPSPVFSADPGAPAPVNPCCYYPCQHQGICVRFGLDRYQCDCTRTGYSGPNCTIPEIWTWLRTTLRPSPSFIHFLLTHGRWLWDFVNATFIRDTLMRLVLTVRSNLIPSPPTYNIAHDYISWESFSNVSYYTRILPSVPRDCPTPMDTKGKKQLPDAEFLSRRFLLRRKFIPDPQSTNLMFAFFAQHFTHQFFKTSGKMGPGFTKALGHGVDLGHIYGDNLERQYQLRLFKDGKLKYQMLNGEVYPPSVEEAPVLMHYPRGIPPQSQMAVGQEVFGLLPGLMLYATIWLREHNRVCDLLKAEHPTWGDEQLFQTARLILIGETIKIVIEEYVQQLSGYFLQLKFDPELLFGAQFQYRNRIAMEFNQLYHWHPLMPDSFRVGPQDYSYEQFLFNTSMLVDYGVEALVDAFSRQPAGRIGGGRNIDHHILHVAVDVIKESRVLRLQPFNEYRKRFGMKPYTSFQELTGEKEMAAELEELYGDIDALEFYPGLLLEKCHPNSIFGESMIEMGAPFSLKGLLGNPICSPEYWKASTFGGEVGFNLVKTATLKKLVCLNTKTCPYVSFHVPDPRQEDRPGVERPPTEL

[7] = target: T7, Prostaglandin G/H synthase 2 (Homo sapiens) (UniProt P35354); assay: Inhibition of human recombinant COX2 assessed as remaining activity at 10 uM relative to control; outline: as §1
T7 sequence (whole entry): T1 sequence (P35354 whole entry)

[8] = target: T8, Prostaglandin G/H synthase 1 (Ovis aries, UniProt P05979); assay: Inhibition of ovine COX1; outline: as §1
T8 sequence (P05979 whole entry): T6 sequence (whole entry)

[9] = target: T3, Prostaglandin E synthase (Homo sapiens); assay: Inhibition of mPGES1 in human A549 cells assessed as inhibition of IL-1-beta-induced PGE2 formation at 10 uM by cell-intact assay; format: cell-based
Outline: (§4)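 A549 cells stimulated with IL-1β for 72 h; 2 × 10⁶ cells in 0.5 mL PBS with 1 mM CaCl₂, preincubated with compound 10 min at 37 °C. Stimulated with 2.5 µM A23187, 1 µM AA and [³H]AA (18.4 kBq) for 15 min at 37 °C. Supernatant acidified; [³H]PGE₂ separated by SPE/RP-HPLC and counted by scintillation. Vehicle 0.1% DMSO; mean ± SE, n = 3.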

[10] = target: T3, Prostaglandin E synthase (Homo sapiens); settings: A549, 33 uM
[11] = target: T3, Prostaglandin E synthase (Homo sapiens); assay: Inhibition of mPGES1 in human A549 cells assessed as inhibition of IL-1-beta-induced PGE2 formation at 5 uM by cell-intact assay; format: cell-based; outline: as §4

Row | SMILES | IC50 [1] | IC50 [2] | Activity [3] | Activity [4] | IC50 (Prostaglandin E synthase) | IC50 [5] | Activity [6] | Activity [7] | IC50 [8] | Activity [9] | Activity [11] | inhibition [10]
1 | CCCCCCC(Sc1nc(Cl)cc(NCc2ccc(-c3ccccc3)cc2)n1)C(=O)O (centres undefined) | > 10000 nM | 1000 nM | 21.8% | 3% | – | 2000 nM | 67.3% | 61.3% | > 10000 nM | – | – | –
2 | CCCCCCC(Sc1nc(Cl)cc(Nc2ccc3ncccc3c2)n1)C(=O)OCC (centres undefined) | > 10000 nM | – | 39.1% | – | 5600 nM | – | 69.5% | 61.7% | > 10000 nM | – | – | –
3 | CC(C)c1ccc2c(c1)c(SC(C)(C)C)c(CC(C)(C)C(=O)O)n2Cc1ccc(Cl)cc1 | > 10000 nM | 90 nM | 26% | inactive | – | – | – | – | > 10000 nM | – | – | 63%
4 | CCCCCCC(Sc1nc(Cl)cc(Nc2ccc(-c3ccc(C#N)cc3)cc2)n1)C(=O)O (centres undefined) | > 10000 nM | 400 nM | 26.1% | 2.7% | – | 1500 nM | 66% | 61.2% | > 10000 nM | – | – | –
5 | CCCCCCC(Sc1nc(Cl)cc(Nc2ccc(-c3ccccc3)cc2)n1)C(=O)O (centres undefined) | > 10000 nM | 700 nM | 21.7% | 4.1% | 1600 nM | 1500 nM | 52.3% | 57.1% | > 10000 nM | – | – | –
6 | Cc1ccc(-c2cc(C(F)(F)F)nn2-c2ccc(S(N)(=O)=O)cc2)cc1 | – | – | – | – | – | – | – | – | – | – | Active | –

Further lines, with some results ahead:

Row | IC50 [1] | IC50 [2] | Activity [3] | Activity [4] | IC50 (Prostaglandin E synthase) | IC50 [5] | Activity [6] | Activity [7] | IC50 [8] | Activity [9] | Activity [11] | SMILES | inhibition [10]
7 | > 10000 nM | 500 nM | 24.9% | 3.1% | 2100 nM | 2000 nM | 71.2% | 53.7% | > 10000 nM | – | – | CCCCCCC(Sc1nc(Cl)cc(Nc2cc(C)c(-c3ccccc3)cc2OC)n1)C(=O)O (centres undefined) | –
8 | – | – | – | – | – | – | 19% | – | – | Active | – | COc1ccc2c(c1)c(CC(=O)O)c(C)n2C(=O)c1ccc(Cl)cc1 | –
